Data reported in ChEMBL document CHEMBL1134346, “Labeling and evaluation of N-[11C]methylated quinoline-2-carboxamides as potential radioligands for visualization of peripheral benzodiazepine receptors” (J Med Chem, 2001).

species: Rattus norvegicus; assay: Tissue (cortex) distribution in Albino male CD rats after 90 minutes expressed as percent of injected dose per gram of organ.; format: ADME, organism-based; settings: in vivo, 1.5 h
Summary of the method: (§1)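 Radioligand given in saline into tail vein of male albino CD rats (225-250 g); 100-200 µCi per animal, 1-2 Ci/µmol at injection depending on radioligand. Three rats per time point were decapitated under light ether anaesthesia. Blood, plasma, brain regions and washed organs were weighed and gamma-counted. Uptake is %I.D./g tissue, mean ± SD.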

| I.D./g [%] | Compound |
| --- | --- |
| 0.03 | CCC(C)N(C)C(=O)c1nc2ccccc2c(-c2ccccc2)c1C (stereo not given) |

molecular target: Translocator protein (Rattus norvegicus) (UniProt P16257); assay: Tissue (adrenal gland) concentration of radioactivity at 30 min post-injection into Albino male CD rats after pretreatment with cold PK 11195.; format: functional, tissue-based; settings: not given
Summary of the method: (§2)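 Separate groups of five rats received tail-vein PK 11195 (1.4-1.6 mg; 5 mg/kg) in 30 µL DMSO:EtOH 1:1, or vehicle alone, immediately before iv radioligand (90-170 µCi in saline, 0.9-1 Ci/µmol). Rats were decapitated at 30 min and tissues gamma-counted; values are %I.D./g.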

Chain of Translocator protein (Rattus norvegicus) (P16257 whole entry, looked up): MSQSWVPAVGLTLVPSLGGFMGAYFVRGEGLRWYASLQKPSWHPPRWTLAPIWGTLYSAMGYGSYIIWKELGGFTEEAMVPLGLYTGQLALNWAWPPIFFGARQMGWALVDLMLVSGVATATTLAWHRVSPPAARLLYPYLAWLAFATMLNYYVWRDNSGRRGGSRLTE

| I.D./g [%] | Compound |
| --- | --- |
| > 0.94 | CCC(C)N(C)C(=O)c1nc2ccccc2c(-c2ccccc2)c1C (stereo not given) |

species: Rattus norvegicus; assay: Tissue (muscle) distribution in Albino male CD rats after 90 minutes expressed as percent of injected dose per gram of organ.; format: ADME, organism-based; settings: in vivo, 1.5 h
Summary of the method: (§3)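 Male albino CD rats (225-250 g) received the 11C-labelled radioligand in saline by tail-vein injection. Three rats per time point were decapitated under light ether anaesthesia at 5, 15, 30, 60 or 90 min. Blood was collected heparinized and plasma separated by centrifugation. The pituitary was dissected from the brain. Lung, liver (three-lobe pieces) and right deltoid muscle were sampled, washed in cold saline, gamma-counted and weighed. Results are %I.D./g.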

| I.D./g [%] | Compound |
| --- | --- |
| 0.12 | CCC(C)N(C)C(=O)c1nc2ccccc2c(-c2ccccc2)c1C (stereo not given) |

molecular target: Translocator protein (Rattus norvegicus) (UniProt P16257); assay: Tissue (pituitary) concentration of radioactivity at 30 min post-injection into Albino male CD rats after pretreatment with cold PK 11195.; format: functional, tissue-based; settings: Pituitary gland
Summary of the method: (§4)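 Blocking study in male albino CD rats, five per group. Immediately before the 11C radioligand (in saline, i.v. tail vein), rats received 30 µL tail-vein PK 11195 (5 mg/kg; 1.4-1.6 mg) in DMSO:EtOH 1:1, or vehicle. Rats were decapitated at 30 min. Tissues were dissected, washed, gamma-counted and weighed as in the biodistribution study. Results are %I.D./g.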

| I.D./g [%] | Compound |
| --- | --- |
| < 0.07 | CCC(C)N(C)C(=O)c1nc2ccccc2c(-c2ccccc2)c1C (stereo not given) |

species: Rattus norvegicus; assay: Tissue (pituitary) distribution in Albino male CD rats after 15 minutes expressed as percent of injected dose per gram of organ.; format: ADME, organism-based, Pituitary gland; settings: in vivo, 0.25 h; summary of the method: as §3

| I.D./g [%] | Compound |
| --- | --- |
| 0.2 | CCC(C)N(C)C(=O)c1nc2ccccc2c(-c2ccccc2)c1C (stereo not given) |

species: Rattus norvegicus; assay: Tissue (pituitary) distribution in Albino male CD rats after 90 minutes expressed as percent of injected dose per gram of organ.; format: ADME, organism-based, Pituitary gland; settings: in vivo, 1.5 h; summary of the method: as §3

| I.D./g [%] | Compound |
| --- | --- |
| 0.2 | CCC(C)N(C)C(=O)c1nc2ccccc2c(-c2ccccc2)c1C (stereo not given) |

species: Rattus norvegicus; assay: Tissue (plasma) distribution in Albino male CD rats after 15 minutes expressed as percent of injected dose per gram of organ.; format: ADME, organism-based; settings: in vivo, 0.25 h; summary of the method: as §3

| I.D./g [%] | Compound |
| --- | --- |
| 0.05 | CCC(C)N(C)C(=O)c1nc2ccccc2c(-c2ccccc2)c1C (stereo not given) |

species: Rattus norvegicus; assay: Tissue (plasma) distribution in Albino male CD rats after 5 minutes expressed as percent of injected dose per gram of organ.; format: ADME, organism-based; settings: in vivo; summary of the method: as §3

| I.D./g [%] | Compound |
| --- | --- |
| 0.12 | CCC(C)N(C)C(=O)c1nc2ccccc2c(-c2ccccc2)c1C (stereo not given) |

species: Rattus norvegicus; assay: Tissue (plasma) distribution in Albino male CD rats after 90 minutes expressed as percent of injected dose per gram of organ.; format: ADME, organism-based; settings: in vivo, 1.5 h; summary of the method: as §3

| I.D./g [%] | Compound |
| --- | --- |
| 0.02 | CCC(C)N(C)C(=O)c1nc2ccccc2c(-c2ccccc2)c1C (stereo not given) |

molecular target: Translocator protein (Rattus norvegicus) (UniProt P16257); assay: Tissue (spleen) concentration of radioactivity at 30 min post-injection into Albino male CD rats after pretreatment with cold PK 11195.; format: functional, tissue-based; settings: not given; summary of the method: as §4

| I.D./g [%] | Compound |
| --- | --- |
| < 0.11 | CCC(C)N(C)C(=O)c1nc2ccccc2c(-c2ccccc2)c1C (stereo not given) |

species: Rattus norvegicus; assay: Tissue (heart) distribution in Albino male CD rats after 30 minutes expressed as percent of injected dose per gram of organ.; format: ADME, organism-based; settings: in vivo, 0.5 h; summary of the method: as §1

| I.D./g [%] | Compound |
| --- | --- |
| 1.21 | CCC(C)N(C)C(=O)c1nc2ccccc2c(-c2ccccc2)c1C (stereo not given) |

species: Rattus norvegicus; assay: Tissue (heart) distribution in Albino male CD rats after 5 minutes expressed as percent of injected dose per gram of organ.; format: ADME, organism-based; settings: in vivo; summary of the method: as §1

| I.D./g [%] | Compound |
| --- | --- |
| 0.86 | CCC(C)N(C)C(=O)c1nc2ccccc2c(-c2ccccc2)c1C (stereo not given) |

species: Rattus norvegicus; assay: Tissue (heart) distribution in Albino male CD rats after 60 minutes expressed as percent of injected dose per gram of organ.; format: ADME, organism-based; settings: in vivo, 1 h; summary of the method: as §1

| I.D./g [%] | Compound |
| --- | --- |
| 1.26 | CCC(C)N(C)C(=O)c1nc2ccccc2c(-c2ccccc2)c1C (stereo not given) |

species: Rattus norvegicus; assay: Tissue (intestine) distribution in Albino male CD rats after 30 minutes expressed as percent of injected dose per gram of organ.; format: ADME, organism-based; settings: in vivo, 0.5 h; summary of the method: as §1

| I.D./g [%] | Compound |
| --- | --- |
| 0.4 | CCC(C)N(C)C(=O)c1nc2ccccc2c(-c2ccccc2)c1C (stereo not given) |

species: Rattus norvegicus; assay: Tissue (intestine) distribution in Albino male CD rats after 5 minutes expressed as percent of injected dose per gram of organ.; format: ADME, organism-based; settings: in vivo; summary of the method: as §1

| I.D./g [%] | Compound |
| --- | --- |
| 0.25 | CCC(C)N(C)C(=O)c1nc2ccccc2c(-c2ccccc2)c1C (stereo not given) |

species: Rattus norvegicus; assay: Tissue (kidney) concentration of radioactivity at 30 min post-injection into Albino male CD rats with vehicle.; format: ADME, organism-based; settings: in vivo, 0.5 h; summary of the method: as §2

| I.D./g [%] | Compound |
| --- | --- |
| 0.45 | CCC(C)N(C)C(=O)c1nc2ccccc2c(-c2ccccc2)c1C (stereo not given) |

species: Rattus norvegicus; assay: Tissue (blood) distribution in Albino male CD rats after 90 minutes expressed as percent of injected dose per gram of organ.; format: ADME, organism-based; settings: in vivo, 1.5 h; summary of the method: as §1

| I.D./g [%] | Compound |
| --- | --- |
| 0.03 | CCC(C)N(C)C(=O)c1nc2ccccc2c(-c2ccccc2)c1C (stereo not given) |

species: Rattus norvegicus; assay: Tissue (cerebellum) distribution in Albino male CD rats after 30 minutes expressed as percent of injected dose per gram of organ.; format: ADME, organism-based; settings: in vivo, 0.5 h; summary of the method: as §1

| I.D./g [%] | Compound |
| --- | --- |
| 0.09 | CCC(C)N(C)C(=O)c1nc2ccccc2c(-c2ccccc2)c1C (stereo not given) |

species: Rattus norvegicus; assay: Tissue (cerebellum) distribution in Albino male CD rats after 60 minutes expressed as percent of injected dose per gram of organ.; format: ADME, organism-based; settings: in vivo, 1 h; summary of the method: as §1

| I.D./g [%] | Compound |
| --- | --- |
| 0.05 | CCC(C)N(C)C(=O)c1nc2ccccc2c(-c2ccccc2)c1C (stereo not given) |

species: Rattus norvegicus; assay: Tissue (intestine) distribution in Albino male CD rats after 15 minutes expressed as percent of injected dose per gram of organ.; format: ADME, organism-based; settings: in vivo, 0.25 h; summary of the method: as §1

| I.D./g [%] | Compound |
| --- | --- |
| 0.32 | CCC(C)N(C)C(=O)c1nc2ccccc2c(-c2ccccc2)c1C (stereo not given) |
